The values that follow come from ChEMBL document CHEMBL4004784, “Antioxidant Hydroanthraquinones from the Marine Algal-Derived Endophytic Fungus Talaromyces islandicus EN-501” (J Nat Prod, 2017).

SMILES strings stand for the structures. ≈ marks a conversion by molar mass, not a printed value. Calls of active or inactive are those of the source. The calls are words filed in the database; no cut-off is given here. Where only a bound is given, the exact number is not on record here.

The subject of assay [1] is Escherichia coli. Nature of the assay: Antimicrobial activity against Escherichia coli EMBLC-1 by XTT assay. In kind it is functional. A digest of the protocol: (§1)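 Microplate assay on bacterial strains supplied by the Institute of Oceanology, Chinese Academy of Sciences, with chloramphenicol as the positive control.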
Assay [2] relates to Staphylococcus aureus. The assay can be described thus: Antimicrobial activity against Staphylococcus aureus EMBLC-2 by XTT assay. In kind it is functional. In a few lines:
as §1
Background: Tetrazolium dyes change colour on reduction, which living cells bring about.

The test system of assay [3] is Edwardsiella tarda. The assay can be described thus: Antimicrobial activity against Edwardsiella tarda QDIO-2 by XTT assay. Type of assay: functional. A digest of the protocol: as §1
The nature of assay [4]: Cytotoxicity against human A2780cis cells after 72 hrs by MTT assay. Type of assay: functional, cell-based.
Assay [5] in a line: Antioxidant activity assessed as ABTS radical scavenging activity. Type of assay: functional. In a few lines: (§2)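 Radical scavenging of pure compounds against DPPH and ABTS radicals, run by previously published methods and reported as IC50 in μM. Positive controls were BHT for DPPH and ascorbic acid for ABTS.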
The nature of assay [6]: Antioxidant activity assessed as DPPH radical scavenging activity. Type of assay: functional. A digest of the protocol: as §2
Assay [7] relates to A2780. The assay can be described thus: Cytotoxicity against human A2780 cells after 72 hrs by MTT assay. The note with it: A2780, 72 h. In kind it is functional, cell-based.
Assay [8] relates to A2780. The assay can be described thus: Cytotoxicity against human A2780 cells at 100 uM after 72 hrs by MTT assay. Type of assay: functional, cell-based.
Assay [9] has as its system A2780cis. Nature of the assay: Cytotoxicity against human A2780cis cells at 100 uM after 72 hrs by MTT assay. In kind it is functional, cell-based.

Usually MIC stands for the lowest concentration that inhibits growth of the organism. As to `O=C(N[C@H](CO)[C@H](O)c1ccc([N+](=O)[O-])cc1)C(Cl)Cl` [CHLORAMPHENICOL], the MIC stood at 4 µg/mL (≈ 12.4 µM) in assay [1], 2 µg/mL (≈ 6.19 µM) in [2] and 2 µg/mL (≈ 6.19 µM) in [3].
As usually defined, the IC50 is the point on the concentration scale where inhibition reaches its midpoint. For the compound `Cc1cc(O)c2c(c1O)[C@H](O)[C@H]1C[C@@H](O)CC[C@@H]1C2=O`, the figures for the MIC in [1] and in [2] were 64 µg/mL (≈ 230 µM) and 4 µg/mL (≈ 14.4 µM), respectively. The concentration for half-maximal inhibition (IC50) in assay [4] was over 10 µM; in assay [5], 8.3 µM; in assay [6], 12 µM; in assay [7] it was over 10 µM. Moreover, the MIC result in assay [3] is “inactive”.
On to `Cc1cc(C(C)(C)C)c(O)c(C(C)(C)C)c1` [BUTYLATED HYDROXYTOLUENE], for which the IC50 in assay [6] was determined as 61 µM.
Take `Cc1cc(O)c2c(c1O)[C@H](O)[C@H]1C[C@@H](O)C[C@H](O)[C@@H]1C2=O`: the minimum inhibitory concentration (MIC) in [1] was 32 µg/mL (≈ 109 µM); in assay [2], 4 µg/mL (≈ 13.6 µM); in assay [3] it was 64 µg/mL (≈ 217 µM). Also, the half-maximal inhibitory concentration (IC50) in assay [4] is over 10 µM; in assay [5] it was 31 µM; in assay [6], 52 µM; in assay [7] it was over 10 µM.
Turning to `O=C1O[C@H]([C@@H](O)CO)C(O)=C1O` [ASCORBIC ACID], the IC50 in [5] is 16 µM.
For the compound `Cc1cc(O)c2c(c1O)[C@H](O)[C@H]1C[C@@H](O)C[C@@H](O)[C@@H]1C2=O`, the values for the minimal inhibitory concentration (MIC) in assay [1], in [2] and in assay [3] were 32 µg/mL (≈ 109 µM), 4 µg/mL (≈ 13.6 µM) and 64 µg/mL (≈ 217 µM), respectively. Also, the 50% inhibitory concentration (IC50) in assay [4] was over 10 µM; in assay [5] it was 34 µM; in assay [6] it was 42 µM; in assay [7], over 10 µM.
Take `CO[C@@H]1c2c(O)cc(C)c(O)c2C(=O)[C@@H]2C[C@H](O)C[C@H](O)[C@@H]12`: the MIC result in [1] and in assay [3] was “inactive” in each case. Further, the IC50 was over 10 µM in assay [4], 24 µM in assay [5], 30 µM in [6] and over 10 µM in [7]. In addition, in assay [2], the MIC stood at 8 µg/mL (≈ 25.9 µM).
On to `O=C1c2c(O)cc(CO)c(O)c2[C@H](O)[C@H]2C[C@@H](O)CC[C@H]12`, for which the results for the MIC in assay [1], in assay [2] and in [3] were 16 µg/mL (≈ 54.4 µM), 2 µg/mL (≈ 6.8 µM) and 32 µg/mL (≈ 109 µM), respectively. In addition, the outcome in assay [8] and in assay [9] was Active. Moreover, the IC50 came out at 19 µM in assay [5] and 31 µM in assay [6].
